# Experimental data as given in ChEMBL document CHEMBL1139875, “Discovery of 4-aminobutyric acid derivatives possessing anticonvulsant and antinociceptive activities: a hybrid pharmacophore approach” (2007).
# Calls of active or inactive are those of the source. No cut-off for these calls is given here.
# Tests used:
# Rattus norvegicus [1] = test: Antihyperalgesic effects in Sprague-Dawley rat SNL model assessed as duration of paw withdrawal at 100 mg/kg, ip after 2.5 hrs, ip; type: functional; conditions: route intraperitoneal
# How it was run: (§1)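 L5 SNL rats (n = 4), dosed 100 mg/kg i.p. (vehicle 30% v/v PEG 400 in water). Pin-prick to midplantar ipsilateral left hindpaw; withdrawal duration, mean of three responses; ≥2 s defined abnormal. Mean ± SEM; one-way ANOVA with Bonferroni versus predrug.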
# Rattus norvegicus [2] = test: Antihyperalgesic effects in Sprague-Dawley rat SNL model assessed as duration of paw withdrawal at 100 mg/kg, ip after 1.5 hrs, ip; type: functional; conditions: route intraperitoneal; how it was run: as §1
# Rattus norvegicus [3] = test: Anti-dynamic allodynia effect in Sprague-Dawley rat SNL model assessed as latency to paw withdrawal 100 mg/kg, ip after 2 hrs; type: functional; conditions: route intraperitoneal
# How it was run: (§2)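 Left L5 spinal nerve ligation rats, tested preoperatively and 9 days postoperatively, then given 100 mg/kg i.p. (vehicle 30% v/v PEG 400 in water). After 10 min acclimatization, plantar surface of affected paw stroked mildly with a cotton-bud; paw lift response recorded. n = 4; retested 0.5-2.5 h post-dose.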
# Mus musculus [4] = test: Anticonvulsant activity in Swiss Albino mouse at 100 mg/kg, ip after 4 hrs by scPIC test; type: functional, organism-based; design: dose 100 mg/kg
# How it was run: (§3)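 Mice (Swiss, 20-25 g) given i.p. doses of 30, 100 and 300 mg/kg under ADD program protocols, three per group, examined at 0.5 and 4 h in MES, scPTZ, scSTY or scPIC seizure tests. Value is the minimum dose protecting half or more of the mice.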
# Rattus norvegicus [5] = organism: Rattus norvegicus; test: Anti-dynamic allodynic effect in Sprague-Dawley rat CCI model assessed as latency to paw withdrawal after 1 hr; type: functional
# How it was run: (§4)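 Rats with sciatic nerve chronic constriction injury (pentobarbital 65 mg/kg i.p. anaesthesia), baseline and day 9 testing, then drug per randomization table. After 10 min acclimatization, affected plantar surface stroked mildly with a cotton-bud; paw lift recorded. n = 4; retested 0.5-2.5 h post-dose.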
# Mus musculus [6] = test: Anticonvulsant activity in Swiss Albino mouse at 300 mg/kg, ip after 4 hrs by MES test; type: functional, organism-based; design: dose 300 mg/kg; how it was run: as §3
# Rattus norvegicus [7] = organism: Rattus norvegicus; test: Anti-dynamic allodynic effect in Sprague-Dawley rat CCI model assessed as latency to paw withdrawal after 2 hr; type: functional; how it was run: as §4
# Rattus norvegicus [8] = test: Antihyperalgesic effects in Sprague-Dawley rat SNL model assessed as duration of paw withdrawal at 100 mg/kg, ip after 0.5 hr, ip; type: functional; conditions: route intraperitoneal; how it was run: as §1
# Rattus norvegicus [9] = test: Antihyperalgesic effects in Sprague-Dawley rat CCI model assessed as duration of paw withdrawal at 100 mg/kg, ip after 1.5 hrs; type: functional; conditions: route intraperitoneal
# Mus musculus [10] = test: Neurotoxicity in Swiss Albino mouse at 300 mg/kg, ip after 0.5 hr by rotarod test; type: functional, organism-based; design: dose 300 mg/kg
# How it was run: (§5)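 Swiss mice (20-25 g) are trained on an accelerating rotorod (10 rpm, 3.2 cm rod), then injected i.p. at 30, 100 or 300 mg/kg, with three per group. Neurotoxicity means failure to keep equilibrium for at least 1 min in each of three trials, checked at 0.5 and 4 h. The value reported is the minimum dose affecting half or more of the mice.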
# Rattus norvegicus [11] = test: Antihyperalgesic effects in Sprague-Dawley rat SNL model assessed as duration of paw withdrawal at 100 mg/kg, ip after 1 hr, ip; type: functional; conditions: route intraperitoneal; how it was run: as §1
# Mus musculus [12] = test: Analgesic activity in Swiss Albino mouse assessed as number of acetic acid-induced writhing per 30 min after 100 mg/kg, ip; type: functional; conditions: route intraperitoneal
# How it was run: (§6)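 Mice in groups of six dosed i.p. at 100 mg/kg, controls receiving 30% v/v PEG 400 in water. Writhing induced by i.p. 0.1 mL of 3% v/v acetic acid 1 h after drug. Writhes (abdominal stretch with at least one hind limb extended) counted over 30 min; % inhibition calculated. Mean ± SEM, Student's t test.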
# Rattus norvegicus [13] = test: Antihyperalgesic effects in Sprague-Dawley rat SNL model assessed as duration of paw withdrawal at 100 mg/kg, ip after 2 hrs, ip; type: functional; conditions: route intraperitoneal; how it was run: as §1
# Mus musculus [14] = test: Anticonvulsant activity in Swiss Albino mouse at 300 mg/kg, ip after 0.5 hr by scSTY test; type: functional, organism-based; design: dose 300 mg/kg; how it was run: as §3
# Rattus norvegicus [15] = test: Effect on spontaneous pain in Sprague-Dawley rat SNL model assessed as duration of paw withdrawal at 100 mg/kg, ip after 1 hr; type: functional; conditions: route intraperitoneal
# How it was run: (§7)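 Rats underwent left L5 spinal nerve ligation (Kim and Chung) under i.p. pentobarbital (65 mg/kg). Spontaneous pain is recorded for 5 min after 10 min acclimatization, as cumulative duration the ipsilateral paw is lifted, excluding locomotor lifts. Dosing is 100 mg/kg i.p. in 30% v/v PEG 400/water, with testing at 0.5–2.5 h. Four rats, mean ± SEM versus predrug, one-way ANOVA with Bonferroni.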
# Rattus norvegicus [16] = test: Effect on spontaneous pain in Sprague-Dawley rat SNL model assessed as duration of paw withdrawal at 100 mg/kg, ip after 2 hrs; type: functional; conditions: route intraperitoneal; how it was run: as §7
# Rattus norvegicus [17] = test: Anti-dynamic allodynia effect in Sprague-Dawley rat SNL model assessed as latency to paw withdrawal 100 mg/kg, ip after 2.5 hrs; type: functional; conditions: route intraperitoneal; how it was run: as §2
# Rattus norvegicus [18] = test: Effect on spontaneous pain in Sprague-Dawley rat SNL model assessed as duration of paw withdrawal at 100 mg/kg, ip after 0.5 hr; type: functional; conditions: route intraperitoneal; how it was run: as §7
# Rattus norvegicus [19] = test: Effect on spontaneous pain in Sprague-Dawley rat SNL model assessed as duration of paw withdrawal at 100 mg/kg, ip after 1.5 hrs; type: functional; conditions: route intraperitoneal; how it was run: as §7
# Rattus norvegicus [20] = organism: Rattus norvegicus; test: Anti-dynamic allodynic effect in Sprague-Dawley rat CCI model assessed as latency to paw withdrawal after 2.5 hr; type: functional; how it was run: as §4
# Rattus norvegicus [21] = test: Anti-dynamic allodynia effect in Sprague-Dawley rat SNL model assessed as latency to paw withdrawal 100 mg/kg, ip after 1 hr; type: functional; conditions: route intraperitoneal; how it was run: as §2
# Rattus norvegicus [22] = test: Antihyperalgesic effects in Sprague-Dawley rat CCI model assessed as duration of paw withdrawal at 100 mg/kg, ip after 0.5 hr; type: functional; conditions: route intraperitoneal
# Rattus norvegicus [23] = test: Antihyperalgesic effects in Sprague-Dawley rat CCI model assessed as duration of paw withdrawal at 100 mg/kg, ip after 2.5 hrs; type: functional; conditions: route intraperitoneal
# Mus musculus [24] = test: Anticonvulsant activity in Swiss Albino mouse at 100 mg/kg, ip after 0.5 hr by scPIC test; type: functional, organism-based; design: dose 100 mg/kg; how it was run: as §3
# Rattus norvegicus [25] = test: Effect on spontaneous pain in Sprague-Dawley rat SNL model assessed as duration of paw withdrawal at 100 mg/kg, ip after 2.5 hrs; type: functional; conditions: route intraperitoneal; how it was run: as §7
# Rattus norvegicus [26] = organism: Rattus norvegicus; test: Anti-dynamic allodynic effect in Sprague-Dawley rat CCI model assessed as latency to paw withdrawal after 0.5 hr; type: functional; how it was run: as §4
# Mus musculus [27] = test: Anticonvulsant activity in Swiss Albino mouse at 300 mg/kg, ip after 0.5 hr by MES test; type: functional, organism-based; design: dose 300 mg/kg; how it was run: as §3
# Mus musculus [28] = test: Analgesic activity in Swiss Albino mouse assessed as inhibition of acetic acid-induced writhing responses at 100 mg/kg, ip; type: functional; conditions: route intraperitoneal; how it was run: as §6
# Rattus norvegicus [29] = test: Anti-dynamic allodynia effect in Sprague-Dawley rat SNL model assessed as latency to paw withdrawal 100 mg/kg, ip after 1.5 hrs; type: functional; conditions: route intraperitoneal; how it was run: as §2
# Mus musculus [30] = test: Anticonvulsant activity in Swiss Albino mouse at 300 mg/kg, ip after 0.5 hr by scPTZ test; type: functional, organism-based; design: dose 300 mg/kg; how it was run: as §3
# Rattus norvegicus [31] = test: Antihyperalgesic effects in Sprague-Dawley rat CCI model assessed as duration of paw withdrawal at 100 mg/kg, ip after 1 hr; type: functional; conditions: route intraperitoneal
# Rattus norvegicus [32] = organism: Rattus norvegicus; test: Anti-dynamic allodynic effect in Sprague-Dawley rat CCI model assessed as latency to paw withdrawal after 1.5 hr; type: functional; how it was run: as §4
# Rattus norvegicus [33] = test: Antihyperalgesic effects in Sprague-Dawley rat CCI model assessed as duration of paw withdrawal at 100 mg/kg, ip after 2 hrs; type: functional; conditions: route intraperitoneal
# Rattus norvegicus [34] = test: Anti-dynamic allodynia effect in Sprague-Dawley rat SNL model assessed as latency to paw withdrawal 100 mg/kg, ip after 0.5 hr; type: functional; conditions: route intraperitoneal; how it was run: as §2
# Mus musculus [35] = test: Anticonvulsant activity in Swiss Albino mouse at 300 mg/kg, ip after 4 hrs by scSTY test; type: functional, organism-based; design: dose 300 mg/kg; how it was run: as §3
# Mus musculus [36] = test: Neurotoxicity in Swiss Albino mouse at 300 mg/kg, ip after 4 hrs by rotarod test; type: functional, organism-based; design: dose 300 mg/kg; how it was run: as §5
smiles,measurement,setting,value
O=C(O)CCCNC(=O)N/N=C/c1ccc(Cl)cc1,Activity,Rattus norvegicus [1],17.9 s
same,Activity,Rattus norvegicus [2],12.3 s
same,Activity,Rattus norvegicus [3],0.8 s
same,Activity,Mus musculus [4],Active
same,Activity,Rattus norvegicus [5],3.5 s
same,Activity,Mus musculus [6],inactive
same,Activity,Rattus norvegicus [7],14.5 s
same,Activity,Rattus norvegicus [8],24.6 s
same,Activity,Rattus norvegicus [9],4.4 s
same,Activity,Mus musculus [10],inactive
same,Activity,Rattus norvegicus [11],17.3 s
same,Activity,Mus musculus [12],59.3
same,Activity,Rattus norvegicus [13],5.6 s
same,Activity,Mus musculus [14],Active
same,Activity,Rattus norvegicus [15],14 s
same,Activity,Rattus norvegicus [16],11.2 s
same,Activity,Rattus norvegicus [17],0.35 s
same,Activity,Rattus norvegicus [18],33.1 s
same,Activity,Rattus norvegicus [19],12.7 s
same,Activity,Rattus norvegicus [20],13 s
same,Activity,Rattus norvegicus [21],4.2 s
same,Activity,Rattus norvegicus [22],7.9 s
same,Activity,Rattus norvegicus [23],7.2 s
same,Activity,Mus musculus [24],Active
same,Activity,Rattus norvegicus [25],15.9 s
same,Activity,Rattus norvegicus [26],14.9 s
same,Activity,Mus musculus [27],inactive
same,inhibition in vivo at 100 mg/kg,Mus musculus [28],68%
same,Activity,Rattus norvegicus [29],11.3 s
same,Activity,Mus musculus [30],inactive
same,Activity,Rattus norvegicus [31],7.8 s
same,Activity,Rattus norvegicus [32],1.1 s
same,Activity,Rattus norvegicus [33],4.2 s
same,Activity,Rattus norvegicus [34],4.5 s
same,Activity,Mus musculus [35],Active
same,Activity,Mus musculus [36],inactive
